RAM inhibit – inhibitors of the yeast RAM network, primary screen, dse1pr::URA3 reporter, 5-FOA selection. S. cerevisiae dse1pr::URA3 reporter, 5-FOA growth OD615, 2 d; analog-sensitive cbk1-as2 kinase mutant strain. inhibition, % at 50 µM. 1.8% of 190,000 active. AID 868, 2007;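 active = inhibition above a set limit, 3 SD over mean compound inhibition, cut at about 8.4% in these data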;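 note: inhibition rescues growth on 5-FOA so higher OD means more RAM inhibition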
L major viab – Leishmania major promastigote growth inhibition, primary screen. inhibition, % at 10 µM. AID 1063, 2008. 9% of 200,000 active. Leishmania major promastigotes, resazurin fluorescence viability; in the data active = inhibition above about 50%;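 note: promastigotes grown with compound for 44 hours at 28 °C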
ABCB1 block – ABCB1 efflux pump inhibitors, primary screen, cell-based, multiplex, flow cytometry, ABCG2 counter-screen; 0.067% of 190,000 active; inhibition, % at 6.6 µM; CCRF-Adr cells, JC-1 efflux; in the data active = inhibition above about 40%;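 note: higher value means more JC-1 retained so stronger ABCB1 efflux block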
ABCG2 block – ABCG2 efflux pump inhibitors, primary screen, multiplex with ABCB1, IgMXP3 cells, flow cytometry | JC-1 efflux | Broad substrate specificity ATP-binding cassette transporter ABCG2 (Homo sapiens), Q9UNQ0 | AID 1325, 2008 | inhibition, % at 6.6 µM | 0.1% of 190,000 active;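 active = inhibition above 80%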
Target sequence (Q9UNQ0 whole entry, looked up): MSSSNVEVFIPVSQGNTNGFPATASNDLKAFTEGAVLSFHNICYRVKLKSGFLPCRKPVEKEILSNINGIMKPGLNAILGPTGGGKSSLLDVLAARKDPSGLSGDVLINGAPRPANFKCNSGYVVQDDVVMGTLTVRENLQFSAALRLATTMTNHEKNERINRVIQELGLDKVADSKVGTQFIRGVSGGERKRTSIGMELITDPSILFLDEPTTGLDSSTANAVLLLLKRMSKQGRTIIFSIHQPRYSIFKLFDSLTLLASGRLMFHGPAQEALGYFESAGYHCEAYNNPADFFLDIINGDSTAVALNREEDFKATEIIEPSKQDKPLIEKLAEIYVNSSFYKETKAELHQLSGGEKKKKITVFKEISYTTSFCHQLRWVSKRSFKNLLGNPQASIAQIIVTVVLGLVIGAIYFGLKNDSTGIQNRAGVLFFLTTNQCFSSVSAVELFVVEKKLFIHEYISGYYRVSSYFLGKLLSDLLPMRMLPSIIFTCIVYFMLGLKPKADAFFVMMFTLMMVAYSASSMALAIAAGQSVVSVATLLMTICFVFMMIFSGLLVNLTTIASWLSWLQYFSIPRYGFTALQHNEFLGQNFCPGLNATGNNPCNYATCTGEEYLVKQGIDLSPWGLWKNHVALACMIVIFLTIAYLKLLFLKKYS
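Test system: IgMXP3 cells (ABCG2) mixed with DDAO far-red-labelled CCRF-Adr cells (ABCB1). Reagent: JC-1 transporter substrate. Compound dosing: single test compound dose, 6.6 µM final. Times: 10 min compound exposure, 25 °C. Detection: flow cytometry of retained JC-1 fluorescence. Read-out basis: efflux inhibition in percent versus controls. Controls: nicardipine and DMSO wells.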
WT yeast gro inh – growth inhibition of WT strain, primary screen, mitochondrial fusion inhibitor project, WT and mutant strains, chemical genetic; mitochondrial fusion phenotypic screen; inhibition, % at 10 µM; 2.1% of 190,000 active; AID 1362, 2008; in the data active = inhibition above about 58%; tested in S. cerevisiae
RAM efflux-def – 5-FOA growth of efflux-deficient control yeast, dose response, counter-screen for RAM network inhibitor project, S. cerevisiae, OD615 | 1,200 tested, under 10 active | max inhibition, % | S. cerevisiae efflux-deficient reporter strain, 5-FOA growth OD615, 2 days | shares compounds with RAM inhibit; call rule not given here
Lmaj promast 1uM – Leishmania major promastigote growth inhibition, confirmation, 1 µM repeat of primary hits | shares compounds with L major viab | inhibition, % at 1 µM | L. major promastigote growth, resazurin fluorescence, 48 h | AID 1258, 2008 | 13% of 1,100 active;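 active = inhibition above about 50% in both repeat tests, limit read from the data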
Numbers stand for hits; i = inactive; nt = not tested or not shown. Most compounds without a hit are left out; they make up all but 12% or so of the library.

SMILES | RAM inhibit | L major viab | ABCB1 block | ABCG2 block | WT yeast gro inh | others
O=c1c2ccc(Cl)cc2[nH]c(=S)n1-c1cccnc1 | 16 | i | i | i | i | RAM efflux-def=i
CC(C)CCN(N=O)[C@@H](Cc1ccccc1)CN(N=O)[C@@H](Cc1ccccc1)CN(C)N=O | 20 | i | i | i | i | RAM efflux-def=i
CCOc1ccc(NC(=O)c2c(C)nn(Cc3ccccc3)c2Cl)cc1 | i | i | i | i | i
O=C(Nc1cccc(C(F)(F)F)c1)c1cccn(Cc2ccc3c(c2)OC(F)(F)O3)c1=O | 14 | i | i | i | i | RAM efflux-def=i
O=C(c1ccc(Cl)cc1)C1CCCN(Cc2ccc3ncccc3c2)C1 (centres undefined) | i | 88 | i | i | i
Cc1ccccc1C(O)(Cc1ccccc1)C1CN2CCC1CC2 (centres undefined) | i | 98 | i | i | i
CC1(C)OC(c2ccccc2)=C/C(=C/C=C2C(=O)NC(=S)NC2=O)O1 | 18 | i | i | i | i | RAM efflux-def=i
CC1=NN(c2ccccc2)C(=O)/C1=C/c1c(O)[nH]c(=O)[nH]c1=O | i | i | i | i | i
CCOC(=O)c1c(-n2c(C)cc(C=C3C(=O)NC(=O)NC3=O)c2C)sc2c1CCCC2 | i | 84 | i | i | i
OC1(c2cccnc2)CC2CCC(C1)N2Cc1nnnn1Cc1ccccc1 (centres undefined) | i | i | i | i | i
NS(=O)(=O)c1cccc(N2CCNCC2)c1 | i | i | i | i | i
CN(C[C@H](Cc1ccccc1)N(C[C@H](Cc1ccccc1)N(CCC(C)(C)C)N=O)N=O)N=O | 13 | i | i | i | i | RAM efflux-def=i
CCCCCCn1c(=O)c(C(=O)Nc2cnccn2)c(O)c2ccccc21 | 8.7 | 100 | i | i | i
Fc1c(F)c(F)c(N2CCNCC2)c(F)c1F | i | i | i | i | i
CC(=NCC1CCCO1)c1c(O)n(C)c(=O)n(C)c1=O (centres undefined) | i | i | i | i | i
O=C1N(c2ccc(Cl)cc2)C(c2cccnc2)N2CCCN12 (centres undefined) | i | 69 | i | i | i | Lmaj promast 1uM=i
O=C1NC(=O)C(CCc2ccncc2)(CCc2ccncc2)C(=O)N1CCc1ccccc1 | i | i | i | i | i
OC1/C(=C/c2ccccc2F)N2CCC1CC2 (centres undefined) | i | i | i | i | i
COc1ccccc1N1CCN(Cc2ccc(Cl)cc2Cl)CC1 | i | i | i | i | i
COc1ccc2[nH]cc(CCN(C)C)c2c1 | i | i | i | i | i
O=C(COc1ccccc1)c1cn(Cc2ccccc2)c2ccccc12 | 12 | i | i | i | i | RAM efflux-def=i
CCCCCn1c(=O)c(C(=O)Nc2ccncc2)c(O)c2ccccc21 | nt | nt | nt | nt | i
COc1cccc(NP(=O)(Oc2ccccc2Cl)Oc2ccccc2Cl)c1 | 13 | i | i | i | i | RAM efflux-def=i
Cc1ccc(-c2cc(-c3ccc(C)cc3)[n+](C)o2)cc1 | i | 100 | i | i | i | Lmaj promast 1uM=99
COc1cccc(-n2c(=S)[nH]c3ccccc3c2=O)c1 | i | i | i | i | i
SMILES | RAM inhibit | L major viab | ABCB1 block | ABCG2 block | WT yeast gro inh | others
CC(C)(O)[C@H]1O[C@H]2CC[C@@]3(C)[C@@](O)(CC[C@H]4Cc5c([nH]c6ccccc56)[C@@]43C)C2=CC1=O | i | 94 | i | i | 74 | Lmaj promast 1uM=i
C1=C(c2c[nH]c3ccccc23)CCNC1 | i | 100 | i | i | i | Lmaj promast 1uM=i
O=C(c1ccco1)c1cn(Cc2ccccc2)c2ccccc12 | i | i | i | i | i
CCC(=O)Oc1ccc(C(=O)Nc2cccc(C(=O)c3ccccc3)c2)cc1 | 12 | i | i | i | i | RAM efflux-def=i
CCOc1cc(C2NCc3ccccc3-n3cccc32)ccc1O (centres undefined) | i | 99 | i | i | i | Lmaj promast 1uM=i
CN1/C(=C\C=C2C(=O)NC(=S)NC2=O)C(C)(C)c2ccccc21 | 11 | i | i | i | i | RAM efflux-def=i
CCN1CCN(c2ncnc3ccc(Br)cc23)CC1 | i | i | i | i | i
OC(c1ccc(F)cc1)C(c1ccccc1)N1CCOCC1 (centres undefined) | i | i | i | i | i
COc1ccc(C)cc1NC(=O)c1c(C)nn(Cc2ccccc2)c1Cl | 13 | i | i | i | i | RAM efflux-def=i
C[C@@]1(CO)[C@H](O)CC[C@@]2(C)[C@H]1CC[C@H]1C[C@@H]3C[C@@]12CC[C@]3(O)CO | i | 100 | i | i | i | Lmaj promast 1uM=95
Cc1ccc(-c2nn(Cc3ccccc3)cc2C=O)cc1C | i | 54 | i | i | i | Lmaj promast 1uM=i
Cc1cc(N)n(C2CCN(C)CC2)n1 | i | i | i | i | i
O=C(c1ccc(Cl)cc1)C1CCCN(Cc2ccc3c(c2)OCCO3)C1 (centres undefined) | i | 92 | i | i | i
O=C1NC(=O)C(CCc2ccncc2)(Cc2ccc3c(c2)OCO3)C(=O)N1CCc1ccccc1 (centres undefined) | i | 100 | i | i | i
N#CC(C#N)=C(N)c1cccnc1 | i | i | i | i | i
CCCNC(=O)N1CCC2(CC1)OCCO2 | i | i | i | i | i
CCOC(=O)Cc1csc(NC(=O)c2c(O)c3ccccc3n(CCC(C)C)c2=O)n1 | 12 | i | i | i | i | RAM efflux-def=i
CC(C)CCCn1c(O)c(/C=C2/C=CC=N2)c(=O)[nH]c1=O | i | i | i | i | i
O=C(c1ccco1)c1cn(Cc2ccccc2Cl)c2ccccc12 | 18 | i | i | i | i | RAM efflux-def=i
CC(=O)Nc1nc(CCl)cs1 | i | i | i | i | i
CC(Cc1ccccc1)NC(=O)NC(C)Cc1ccccc1 (centres undefined) | i | i | i | i | i
CC(C)N1CC=C(c2c[nH]c3ccccc23)CC1 | i | i | i | i | i
CC[N+](CC)(CC#CCO)CC#Cc1ccccc1 | i | i | i | i | i
CC(C)(C)P(=O)(c1ccncc1)N1CCCC1 (centres undefined) | i | i | i | i | i
C[C@H]1C[C@@H](C)C(=O)[C@@H]([C@H](O)CC2CC(=O)NC(=O)C2)C1 | i | 100 | i | i | i | Lmaj promast 1uM=100
CC(C)Oc1cccc(NC(=O)c2cccn(Cc3ccc4c(c3)OC(F)(F)O4)c2=O)c1 | 13 | i | i | i | i | RAM efflux-def=i
NCCCCCC(=O)OC1N=C(c2ccccc2Cl)c2cc(Br)ccc2NC1=O (centres undefined) | i | i | i | i | i
Cn1cc(C(=O)N2CCCCC2)c2ccccc21 | i | i | i | i | i
CCc1cc2c(N3CCN(C)CC3)ncnc2s1 | i | 73 | i | i | i

Screening results: PubChem BioAssay, several laboratories
